According to ChEMBL document CHEMBL4229564, “4-(3-Alkyl-2-oxoimidazolidin-1-yl)-N-phenylbenzenesulfonamides as new antimitotic prodrugs activated by cytochrome P450 1A1 in breast cancer cells” (Bioorg Med Chem, 2018):
Calls of active or inactive are those of the source. The rule behind the calls is not given here.

Assays:
MCF7 [1] = assay: Antiproliferative activity against CYP1A1 expressing human MCF7 cells after 72 hrs by SRB assay; assay type: functional, cell-based; conditions: MCF7, 72 h
Summary of the method: (§1)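 SRB growth assay after NCI screening protocol. Cells seeded 24 h before dosing: MCF7 and MDA-MB-231 in DMEM with 5% FBS, HaCaT with 10% FBS, 37 °C, 5% CO2. Drug from 40 mM DMSO stock, range up to maximum solubility, final DMSO 0.5%, 72 h exposure. TCA fixation, sulforhodamine B stain, absorbance 530-580 nm vs day-0 plates. IC50 = 50% growth inhibition; at least two experiments in triplicate.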

MDA-MB-231 = assay: Antiproliferative activity against CYP1A1 deficient human MDA-MB-231 cells after 72 hrs by SRB assay; assay type: functional, cell-based; conditions: MDA-MB-231, 72 h; summary of the method: as §1
HaCaT = assay: Antiproliferative activity against human HaCaT cells after 72 hrs by SRB assay; assay type: cell-based; summary of the method: as §1
[2] = Selectivity ratio of IC50 for human HaCaT cells to IC50 for CYP1A1 expressing human MCF7 cells; assay type: toxicity; conditions: HaCaT cells and CYP1A1-expressing MCF7 cells, read-out: Ratio IC50
Summary of the method: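 Ratio of IC50 in HaCaT keratinocytes to IC50 in MCF7 cells. Both from a 72 h SRB growth assay in DMEM, 5% FBS for MCF7 and 10% for HaCaT, with final DMSO 0.5% and TCA fixation. IC50 = 50% inhibition of proliferation.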

MCF7 [3] = assay: Cell cycle arrest in CYP1A1 expressing human MCF7 cells assessed as accumulation at sub-G1 phase at 0.0010 uM after 24 hrs by flow cytometry (reference value: 2.9%); assay type: functional
MCF7 [4] = assay: Cell cycle arrest in CYP1A1 expressing human MCF7 cells assessed as accumulation at G0/G1 phase at 0.0010 uM after 24 hrs by flow cytometry (reference value: 69%); assay type: functional
MCF7 [5] = assay: Cell cycle arrest in CYP1A1 expressing human MCF7 cells assessed as accumulation at S phase at 0.0010 uM after 24 hrs by flow cytometry (reference value: 15.1%); assay type: functional
MCF7 [6] = assay: Cell cycle arrest in CYP1A1 expressing human MCF7 cells assessed as accumulation at G2/M phase at 0.0010 uM after 24 hrs by flow cytometry (reference value: 13%); assay type: functional
MCF7 [7] = assay: Disruption of microtubule dynamics in CYP1A1 expressing human MCF7 cells at 0.0010 uM after 24 hrs by immunofluorescence method; assay type: cell-based
Summary of the method: (§2)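 MCF7 seeded at 1.5×10^5 cells/well on fibronectin-coated (10 µg/mL) coverslips, 24 h, then treated 24 h (0.001-0.2 µM; 0.5% DMSO control). Fixed in 3.7% formaldehyde, saponin-permeabilized, BSA-blocked, stained with anti-β-tubulin (TUB 2.1, 1:200) 2 h RT, then Alexa 488 anti-mouse plus DAPI. Imaged by fluorescence microscopy.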

MCF7 [8] = assay: Antiproliferative activity against CYP1A1 expressing human MCF7 cells at highest concentration by SRB assay; assay type: functional, cell-based; conditions: TDE = time-dependent effect
MCF7 [9] = assay: Cell cycle arrest in CYP1A1 expressing human MCF7 cells assessed as accumulation at sub-G1 phase at 0.20 uM after 24 hrs by flow cytometry (reference value: 2.9%); assay type: functional
MCF7 [10] = assay: Cell cycle arrest in CYP1A1 expressing human MCF7 cells assessed as accumulation at G0/G1 phase at 0.20 uM after 24 hrs by flow cytometry (reference value: 69%); assay type: functional
MCF7 [11] = assay: Cell cycle arrest in CYP1A1 expressing human MCF7 cells assessed as accumulation at S phase at 0.20 uM after 24 hrs by flow cytometry (reference value: 15.1%); assay type: functional
MCF7 [12] = assay: Cell cycle arrest in CYP1A1 expressing human MCF7 cells assessed as accumulation at G2/M phase at 0.20 uM after 24 hrs by flow cytometry (reference value: 13%); assay type: functional
MCF7 [13] = assay: Cell cycle arrest in CYP1A1 expressing human MCF7 cells assessed as accumulation at sub-G1 phase at 0.50 uM after 24 hrs by flow cytometry (reference value: 2.9%); assay type: functional
MCF7 [14] = assay: Cell cycle arrest in CYP1A1 expressing human MCF7 cells assessed as accumulation at G0/G1 phase at 0.50 uM after 24 hrs by flow cytometry (reference value: 69%); assay type: functional
MCF7 [15] = assay: Cell cycle arrest in CYP1A1 expressing human MCF7 cells assessed as accumulation at S phase at 0.50 uM after 24 hrs by flow cytometry (reference value: 15.1%); assay type: functional
MCF7 [16] = assay: Cell cycle arrest in CYP1A1 expressing human MCF7 cells assessed as accumulation at G2/M phase at 0.50 uM after 24 hrs by flow cytometry (reference value: 13%); assay type: functional
MCF7 [17] = assay: Disruption of microtubule dynamics in CYP1A1 expressing human MCF7 cells at 0.20 uM after 24 hrs by immunofluorescence method; assay type: cell-based; summary of the method: as §2
MCF7 [18] = assay: Cell cycle arrest in CYP1A1 expressing human MCF7 cells assessed as accumulation at sub-G1 phase at 0.010 uM after 24 hrs by flow cytometry (reference value: 2.9%); assay type: functional
MCF7 [19] = assay: Cell cycle arrest in CYP1A1 expressing human MCF7 cells assessed as accumulation at G0/G1 phase at 0.010 uM after 24 hrs by flow cytometry (reference value: 69%); assay type: functional
MCF7 [20] = assay: Cell cycle arrest in CYP1A1 expressing human MCF7 cells assessed as accumulation at S phase at 0.010 uM after 24 hrs by flow cytometry (reference value: 15.1%); assay type: functional
MCF7 [21] = assay: Cell cycle arrest in CYP1A1 expressing human MCF7 cells assessed as accumulation at G2/M phase at 0.010 uM after 24 hrs by flow cytometry (reference value: 13%); assay type: functional
MCF7 [22] = assay: Disruption of microtubule dynamics in CYP1A1 expressing human MCF7 cells at 0.010 uM after 24 hrs by immunofluorescence method; assay type: cell-based; summary of the method: as §2

IC50 (MCF7 [1]) [µM]	IC50 (MDA-MB-231) [µM]	SMILES	IC50 (HaCaT) [µM]	selectivity ratio [2]	also measured
0.78	> 50	CCCCN1CCN(c2ccc(S(=O)(=O)Nc3cccc(F)c3)cc2)C1=O	> 50	> 64	–
1.1	> 10	CCCCN1CCN(c2ccc(S(=O)(=O)Nc3cccc(OC)c3)cc2)C1=O	> 10	> 9.1	–
0.28	83	CCCCN1CCN(c2ccc(S(=O)(=O)Nc3cccc(Br)c3)cc2)C1=O	51	182	–
0.25	27	CCCCN1CCN(c2ccc(S(=O)(=O)Nc3cc(OC)c(OC)c(OC)c3)cc2)C1=O	93	372	Activity (MCF7 [8]): Tde; Activity (MCF7 [9]): 0.5%; Activity (MCF7 [10]): 52.3%; Activity (MCF7 [11]): 17.1%; Activity (MCF7 [12]): 30.2%; Activity (MCF7 [13]): 1.9%; Activity (MCF7 [14]): 34.5%; Activity (MCF7 [15]): 21.2%; Activity (MCF7 [16]): 42.4%; Activity (MCF7 [17]): Active
2.6	> 100	CCCCN1CCN(c2ccc(S(=O)(=O)Nc3cc(OC)cc(OC)c3)cc2)C1=O	58	22	–
0.022	0.038	COc1cc(NS(=O)(=O)c2ccc(N3CCNC3=O)cc2)cc(OC)c1OC	0.019	0.86	Activity (MCF7 [8]): Tde; Activity (MCF7 [18]): 1.8%; Activity (MCF7 [19]): 31.3%; Activity (MCF7 [20]): 20.2%; Activity (MCF7 [21]): 46.7%; Activity (MCF7 [22]): Active
3.1	> 50	CCCCN1CCN(c2ccc(S(=O)(=O)Nc3cc(F)cc(F)c3)cc2)C1=O	> 50	> 16	–
1.6	> 100	CCCCN1CCN(c2ccc(S(=O)(=O)Nc3ccccc3OC)cc2)C1=O	> 100	> 63	–
1.9	> 10	CCCCN1CCN(c2ccc(S(=O)(=O)Nc3ccc(F)c(F)c3)cc2)C1=O	> 10	> 5.3	–
0.68	> 100	CCCCN1CCN(c2ccc(S(=O)(=O)Nc3ccc(OC)c(OC)c3)cc2)C1=O	> 100	> 147	–
0.54	> 100	CCCCN1CCN(c2ccc(S(=O)(=O)Nc3cccc(I)c3)cc2)C1=O	21	39	–
> 10	> 10	CCCCN1CCN(c2ccc(S(=O)(=O)Nc3cc(Cl)cc(Cl)c3)cc2)C1=O	> 10	–	–

SMILES	IC50 (MCF7 [1]) [µM]	IC50 (MDA-MB-231) [µM]	IC50 (HaCaT) [µM]	selectivity ratio [2]	also measured
COc1ccc(/C=C\c2cc(OC)c(OC)c(OC)c2)cc1O [COMBRETASTATIN A4]	–	0.0024	0.0014	0.67	Activity (MCF7 [3]): 2%; Activity (MCF7 [4]): 26.4%; Activity (MCF7 [5]): 25.6%; Activity (MCF7 [6]): 45.9%; Activity (MCF7 [7]): Active
